Source: ChEMBL document CHEMBL1125737, “Synthesis and anti-HIV activities of low molecular weight aurintricarboxylic acid fragments and related compounds” (J Med Chem, 1991)
≈ marks a conversion by molar mass, not a printed value.

Experiments:
[1] = 50% cytotoxic concentrations for mock-infected MT-4 cells; format: cell-based, MT4; conditions: human
How it was run: (§1)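 Mock-infected MT-4 cells were exposed to the compounds. Viability was read by a tetrazolium (MTT) colorimetric method in 96-well microtrays. The value is the concentration that is 50% cytotoxic, given as the mean of at least three experiments.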

[2] = system: Human immunodeficiency virus 2; experiment: Inhibitory concentration for cytopathicity of HIV-2 (LAV-2ROD) in MT-4 cells; format: functional, organism-based; conditions: Human immunodeficiency virus 2, MT4
[3] = system: Human immunodeficiency virus 1; experiment: Inhibitory concentration for cytopathicity of HIV-1 (HTLV-IIIB) in MT-4 cells; format: functional, organism-based; conditions: Human immunodeficiency virus 1, MT4
[4] = system: Human immunodeficiency virus 1; experiment: Inhibitory concentration for cytopathicity of HIV-1 (HTLV-IIIB) in CEM cells; format: functional, organism-based; conditions: Human immunodeficiency virus 1, CCRF-CEM
How it was run: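 HIV-1 (HTLV-IIIB)-infected CEM cells were treated with the compounds. Cell viability was determined by a tetrazolium (XTT) assay. The 50% inhibitory concentration for cytopathicity is the mean of at least three experiments.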

HuT78 [5] = experiment: Inhibitory concentration that reduced the number of gaint cells by 50% between HIV-1 infected HUT-78 cells and uninfected MOLT-4 cells; format: functional, cell-based; conditions: Homo sapiens
How it was run: (§2)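 MOLT-4 cells were cocultured with an equal number of HUT-78/HTLV-IIIB or HUT-78/LAV-2ROD cells at various compound concentrations for 24 h. Giant cells were counted microscopically and analysed by laser flow cytometry. The value is the concentration reducing giant cell number by 50%, as the mean of at least three experiments.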

HuT78 [6] = experiment: Inhibitory concentration that reduced the number of gaint cells by 50% between HIV-2 infected HUT-78 cells and uninfected MOLT-4 cells; format: functional, cell-based; conditions: Homo sapiens; how it was run: as §2
[7] = 50% cytotoxic concentrations for mock-infected MT-4 cells.; format: cell-based, MT4; conditions: human; how it was run: as §1
HuT78 [8] = experiment: Inhibitory concentration that reduced the number of gaint cells by 50% between HIV-1 infected HUT-78 cells and uninfected MOLT-4 cells.; format: functional, cell-based; conditions: Homo sapiens; how it was run: as §2
HuT78 [9] = experiment: Inhibitory concentration that reduced the number of gaint cells by 50% between HIV-2 infected HUT-78 cells and uninfected MOLT-4 cells.; format: functional, cell-based; conditions: Homo sapiens; how it was run: as §2

Row | IC50 [2] | IC50 [3] | IC50 [4] | Compound | CC50 [1] | IC50 (HuT78 [5]) | IC50 (HuT78 [6]) | CC50 [7] | IC50 (HuT78 [8]) | IC50 (HuT78 [9])
1 | 13 µg/mL (≈ 30.6 µM) | > 100 µg/mL | 32.5 µg/mL (≈ 76.6 µM) | O=C(O)c1cc(C(c2ccc(O)c(C(=O)O)c2)c2ccc(O)c(C(=O)O)c2)ccc1O | 256 µg/mL (≈ 603 µM) | > 100 µg/mL | 15 µg/mL (≈ 35.3 µM) | – | – | –
2 | 67 µg/mL (≈ 144 µM) | 80 µg/mL (≈ 172 µM) | > 186 µg/mL | Cc1cc(C(c2cc(C)c(O)c(C(=O)O)c2)c2cc(C)c(O)c(C(=O)O)c2)cc(C(=O)O)c1O | 82 µg/mL (≈ 176 µM) | > 20 µg/mL | > 20 µg/mL | – | – | –
3 | > 100 µg/mL | > 100 µg/mL | – | O=C(O)c1cc(Cc2cc(Br)c(O)c(C(=O)O)c2)cc(Br)c1O | – | – | – | > 100 µg/mL | – | –
4 | > 100 µg/mL | > 100 µg/mL | 55.5 µg/mL (≈ 175 µM) | Cc1cc(Cc2cc(C)c(O)c(C(=O)O)c2)cc(C(=O)O)c1O | > 100 µg/mL | – | – | – | – | –
5 | > 100 µg/mL | > 100 µg/mL | > 276 µg/mL | O=C(O)c1cc(Cc2ccc(O)c(C(=O)O)c2)ccc1O | – | – | – | > 100 µg/mL | – | –
6 | > 100 µg/mL | > 100 µg/mL | 117 µg/mL (≈ 328 µM) | O=C(O)c1cc(Cc2cc(Cl)c(O)c(C(=O)O)c2)cc(Cl)c1O | – | – | – | > 100 µg/mL | – | –
7 | > 100 µg/mL | > 100 µg/mL | > 125 µg/mL | O=C(O)c1cccc(Cc2cccc(C(=O)O)c2O)c1O | – | – | – | > 100 µg/mL | – | –

Continued, compound first:

Row | Compound | IC50 [2] | IC50 [3] | IC50 [4] | CC50 [1] | IC50 (HuT78 [5]) | IC50 (HuT78 [6]) | CC50 [7] | IC50 (HuT78 [8]) | IC50 (HuT78 [9])
8 | COC(=O)c1cc(C(O)(c2ccc(O)c(C(=O)OC)c2)c2ccc(O)c(C(=O)OC)c2)ccc1O | > 100 µg/mL | > 100 µg/mL | > 78 µg/mL | 66 µg/mL (≈ 137 µM) | > 100 µg/mL | > 100 µg/mL | – | – | –
9 | O=C(O)c1cc(Cc2cc(C(=O)O)c(O)c3ccccc23)c2ccccc2c1O | 79 µg/mL (≈ 203 µM) | 75 µg/mL (≈ 193 µM) | 20 µg/mL (≈ 51.5 µM) | – | – | – | 73 µg/mL (≈ 188 µM) | > 20 µg/mL | > 20 µg/mL
10 | COC(=O)c1cc(C(c2cc(C)c(O)c(C(=O)OC)c2)c2cc(C)c(O)c(C(=O)OC)c2)cc(C)c1O | > 100 µg/mL | > 100 µg/mL | – | > 100 µg/mL | – | – | – | – | –
11 | O=S(=O)([O-])c1cc(Cl)cc(Cc2cc(Cl)cc(S(=O)(=O)[O-])c2O)c1O.[Na+].[Na+] | > 100 µg/mL | > 100 µg/mL | 123 µg/mL | > 100 µg/mL | > 100 µg/mL | > 100 µg/mL | – | – | –
12 | CC1=C/C(=C(/c2cc(C)c(O)c(C(=O)[O-])c2)c2c(Cl)ccc(S(=O)(=O)[O-])c2Cl)C=C(C(=O)[O-])C1=O.[Na+].[Na+].[Na+] [CHROME AZUROL S] | – | – | 50.2 µg/mL | – | – | – | – | – | –
13 | O=C(O)c1cc(C(O)(c2ccc(O)c(C(=O)O)c2)c2ccc(O)c(C(=O)O)c2)ccc1O | 15 µg/mL (≈ 34.1 µM) | > 100 µg/mL | 50.4 µg/mL (≈ 114 µM) | 248 µg/mL (≈ 563 µM) | > 100 µg/mL | 15 µg/mL (≈ 34.1 µM) | – | – | –
14 | COC(=O)c1cc(C(c2ccc(O)c(C(=O)OC)c2)c2ccc(O)c(C(=O)OC)c2)ccc1O | > 100 µg/mL | > 100 µg/mL | > 78 µg/mL | 52 µg/mL (≈ 111 µM) | > 100 µg/mL | > 100 µg/mL | – | – | –
15 | Cc1cc(C(O)(c2cc(C)c(O)c(C(=O)O)c2)c2cc(C)c(O)c(C(=O)O)c2)cc(C(=O)O)c1O | > 100 µg/mL | > 100 µg/mL | > 205 µg/mL | > 100 µg/mL | – | – | – | – | –
16 | O=C(O)C1=CC(=C(c2ccc(O)c(C(=O)O)c2)c2ccc(O)c(C(=O)O)c2)C=CC1=O [AURINTRICARBOXYLIC ACID] | 0.85 µg/mL (≈ 2.01 µM) | 1.1 µg/mL (≈ 2.6 µM) | 2.1 µg/mL (≈ 4.97 µM) | 280 µg/mL (≈ 663 µM) | – | 4 µg/mL (≈ 9.47 µM) | – | – | –
17 | O=C(O)c1cc(Br)cc(Cc2cc(Br)cc(C(=O)O)c2O)c1O | > 100 µg/mL | > 100 µg/mL | 72.1 µg/mL (≈ 162 µM) | – | – | – | > 100 µg/mL | – | –
